Shown are actives, neighbours in structure and some others; about 3.8% of the full set was active somewhere.
HSP90 inh: HSP90 refolding inhibition in rabbit reticulocyte lysate. inhibition, % at 5.6 µM. 290,000 tested, 0.91% active. luciferase refolding luminescence, 3 h;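 active means inhibition above the screen-wide mean plus 3 SD, computed separately per campaign, cut at about 16% in these data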;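 further: 0% = DMSO wells and 100% = 60 µM geldanamycin wells; inhibitors lower the luminescence because luciferase stays unfolded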
HSF-1 act: increases HSF-1 driven luciferase reporter signal | NIH3T3-HGL HSF-1 luciferase reporter, MG132, 8 h; 100% = twice DMSO control signal | activation, % at 9 µM | 300,000 tested, 1.7% active | AID 504408;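 active means mean replicate activation of at least 50% with a set share of replicates each reaching 50%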;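 further: 0% = median of the neutral control wells and 100% = twice that signal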
Lipid droplet: hepatic lipid droplet formation modulation | AML12 mouse hepatocytes, oleate lipid droplets, BODIPY imaging | inhibition, % at 6.5 µM | 240,000 tested, 0.4% active;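 active means lipid droplet intensity inhibited by at least 50%, with more than 500 cells counted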
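Technique: fluorescence imaging, 20x objective, two fields per well / Assay system: AML12 hepatocytes (mouse) / Measure: % inhibition of lipid droplet signal / Doses: 6.5 µM single-point dosing / Incubation: overnight exposure / Reagent: 100 µM oleic acid challenge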
HSF1 inhib: HSF1 inhibition. NIH3T3-HGL HSE-luciferase, MG132-induced, luminescence 8 h; hits give low values. activity change, negative = inhibition, % at 7.5 µM (by protocol). 300,000 tested, 0.77% active. AID 2098;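 active means more than half of replicate wells show activity change below -50%, luminescence cut by over half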;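 further: luciferase reports HSF-1 transcriptional activity via heat shock element; 0% = median of DMSO wells and -100% = zero luminescence signal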
NS3 helicase inh: inhibitors of Hepatitis C virus NS3 helicase; 290,000 tested, 0.56% active; inhibition, % at 10.9 µM; NS3 helicase DNA unwinding, Cy5 molecular beacon fluorescence;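 active means inhibition above the mean of all tested compounds plus 3 SD, set per campaign, cut at about 35% in these data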;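 further: 0% = DMSO wells and 100% = thioflavine S control wells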
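test system = hepatitis C virus NS3 helicase domain fragment enzyme | reagent = annealed dual-labelled DNA beacon duplex, ATP-started | times = 1 h at 25 °C | detection = Cy5 fluorescence, 0 and 60 min reads | read-out basis = percent inhibition from t60/t0 fluorescence ratio | control set = DMSO and thioflavine S | replication = one well per compound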
Active calls of the source: *; ? = inconclusive; . = no result given.

SMILES	HSP90 inh	HSF-1 act	Lipid droplet	HSF1 inhib	NS3 helicase inh
COc1cccc(/C=C2\SC(=S)N(CCCC(=O)N3CCCCC3)C2=O)c1	2.5	55.5*	-6.0	23.1	-8.7
Nc1c(C(=O)Nc2ccccc2)sc2nc3c(c(-c4ccco4)c12)CCCC3	1.7	10.9	.	24.0	12.0
O=C(Nc1sc2c(c1CN1CCOCC1)CCC2)c1ccc(F)cc1	-3.0	34.7	8.1	30.0	15.0
Nc1nc(-c2ccc(C(=O)O)cc2)cs1	1.8	-5.3	8.9	-7.4	0.6
COc1cc(/C=C(\C#N)c2nc3ccc(C)cc3[nH]2)c([N+](=O)[O-])cc1OC	2.7	64.0*	.	21.0	2.9
COC(C(=O)Nc1ccnn1C1CCN(Cc2nccs2)CC1)c1ccccc1 (centres undefined)	0.9	2.9	3.0	-0.6	4.7
COc1ccc(CCNC(=O)c2cccs2)cc1OC	-1.6	-21.7	1.8	-12.8	13.2
Cc1ccc(OCC(=O)Nc2ccc(N3CCN(S(C)(=O)=O)CC3)cc2)c(C)c1	1.3	16.4	0.7	11.7	-4.0
Cn1nc(C(F)(F)F)c(-c2ccc(F)cc2)c1NC(=O)c1cccnc1	-5.5	-2.3	-4.8	-1.1	1.6
COc1ccc(/C=C/C(=O)NCCCc2ccccc2)cc1	-3.8	61.9*	18.2	25.3	-5.3
Cc1c(CC(=O)N[C@@H](CCCNC(N)=O)C(=O)O)c(=O)oc2cc3oc4c(c3cc12)CCCC4	15.1	-0.7	14.1	-3.0	21.5
Cc1cnc(NC(=O)Nc2ccc(Cl)cc2)s1	0.3	273.6*	26.4	343.3	-9.9
COc1cc(NS(=O)(=O)c2ccc(NC(=S)NC(=O)/C=C/c3ccc(OC)c(OC)c3)cc2)ncn1	0.0	-65.1	-11.3	-55.0*	11.2
Cc1cnc(NC(=O)CSc2nnc(-c3ccccc3)o2)s1	14.0	61.2*	-7.3	46.4	6.0
O=C(Nc1ccc(-n2nncc2-c2ccco2)cc1)c1ccc(F)cc1	0.1	14.3	.	6.4	5.5
Cc1ccc(C)c(NC(=O)CCc2nnc3ccc(NCc4ccco4)nn23)c1	-0.8	-73.3	0.0	-66.5*	6.9
S=c1[nH]nc(-c2ccc(Cl)cc2)n1/N=C/C=C/c1ccco1	-4.0	5.1	-19.0	-1.3	26.5
Cc1[nH]n(-c2ccccc2)c(=O)c1C(C[N+](=O)[O-])c1ccc(Br)cc1 (centres undefined)	10.2	210.2*	-2.4	180.9	11.8
Oc1cc(NCc2cccnc2)ccc1-c1nc2ccccc2o1	-2.7	59.2*	1.6	31.3	-7.2
CCOC(=O)c1c(N)sc(N)c1C(=O)OCC	-3.1	1.6	.	-6.6	3.7
CCCCCC1=CCC/C1=N\NC(=O)c1ccc2c(c1)OCO2	0.1	44.9	-12.0	21.2	-13.8
Cc1nn(-c2ccccc2)c2c1C(c1ccc([N+](=O)[O-])cc1)N1C(=N2)C(=O)Nc2ccccc21 (centres undefined)	0.8	10.4	-4.8	-2.5	9.6
COc1ccc(N=C(NN)c2ccc3ccccc3n2)cc1	15.7	-65.1	-33.9	-60.6*	-6.6
Cc1cn2c(nc(=O)c3cccnc32)s1	5.8	-78.4	11.6	-75.4*	8.0
O=C(CCl)N1N=C(c2ccco2)CC1c1cccs1 (centres undefined)	-3.9	54.8*	8.5	28.7	5.1
SMILES	HSP90 inh	HSF-1 act	Lipid droplet	HSF1 inhib	NS3 helicase inh
COc1ccc(N=c2sc3ccccc3n2C)cc1	-9.6	54.7*	9.6	30.6	-5.5
CN(C)c1ccc(NC(=O)/C=C/c2ccccc2Cl)cc1	-2.6	54.1*	-1.5	20.4	4.8
Cc1ccc(-c2[nH]c3ccccc3c2C(C[N+](=O)[O-])c2ccco2)cc1 (centres undefined)	0.9	70.2*	-27.1	27.5	3.9
CCOc1ccccc1CNCCN1CCOCC1	-2.1	58.4*	.	13.8	0.3
Cc1[nH]c2ccccc2c1C(C[N+](=O)[O-])c1cccs1 (centres undefined)	-1.8	-79.5	-27.7	-74.7*	-0.7
COc1ccccc1-c1cc2nc(C)cc(C)n2n1	3.1	16.5	0.9	8.9	15.2
CCn1c(=O)c(C(=O)Nc2ccccc2F)c(O)c2ccccc21	-0.1	-82.0	-1.1	-77.8*	3.1
CCOc1cccc2cc(-c3csc(NC(=O)CCC(=O)NCCCN4CCC(C)CC4)n3)c(=O)oc12	-2.6	?	15.3	22.7	8.4
COc1cc2c3c(c1OC)C1(C=CC(=O)C=C1)CC3N(C(=O)c1ccccc1)CC2 (centres undefined)	4.9	55.0*	.	24.9	7.4
Cc1cccc(NC(=O)COc2coc(CN3CCN(c4ccccc4)CC3)cc2=O)c1	.	-7.9	.	-4.1	.
Cc1ccc2[nH]c(=O)c(CN(C(=O)c3cccc([N+](=O)[O-])c3)C(C)C)cc2c1	-2.4	-66.0	4.9	-56.7*	-2.5
O=c1oc(/C=C/c2ccc([N+](=O)[O-])s2)nc2ccccc12	-2.1	45.9	-0.5	11.4	21.4
O=C1/C(=C/c2ccccc2Cl)SC(=S)N1CCC(=O)N1CCCCC1CCO (centres undefined)	4.7	68.3*	6.5	39.2	-19.4
COc1ccc(Cc2n[nH]c(=S)n2C)cc1Br	-2.3	-7.7	13.8	1.2	17.5
O=[N+]([O-])c1cnc2ccccc2c1	3.6	-13.2	-28.0	-12.1	-4.1
Cc1ccc(S(=O)(=O)c2c(N)n(CCCO)c3nc4ccccc4nc23)cc1	1.2	27.2	2.9	11.7	-3.0
C=C1/C(=C\C=C2/CCC[C@]3(C)[C@@H]([C@H](C)CCCC(C)(C)O)CC[C@@H]23)C[C@@H](O)C[C@@H]1O	25.6*	-20.7	7.9	-8.3	-15.3
O=C(NCc1ccco1)c1sc2cc(Cl)ccc2c1Cl	1.9	15.7	-27.6	19.8	-0.6
Cn1c(=O)[nH]c(=O)c2c1nc(NCc1ccccc1)n2Cc1ccc(F)cc1	8.4	-4.5	2.3	-2.2	-17.4
COc1ccccc1N1CCN(C(=S)Nc2ccc(F)cc2)CC1	13.2	-75.4	-1.2	-72.5*	3.7
COc1ccc(CN2CCN(C(=O)c3ccco3)CC2)c(OC)c1OC	.	-10.4	.	-2.3	.
Cc1ccc2oc(=O)c(/C=C(\O)c3ccccc3)nc2c1	2.9	-2.7	24.6	-2.4	8.3
N#CCCN(C(=O)c1cc2c(s1)-c1ccccc1S(=O)(=O)C2)c1ccccc1	-6.1	-1.8	-1.7	-2.5	4.3
NC(=O)c1ccc(NC(=O)Nc2ccc3c(c2)OCO3)cc1	1.9	58.2*	-23.4	16.1	-5.3
Cc1nnc(N/N=C/c2cccc(OCc3ccc(Cl)c(Cl)c3)c2)n1N	8.1	128.5*	1.6	83.4	-1.2
O=C(Cc1cccs1)NCc1cccc(CNC(=O)Cc2cccs2)c1	0.5	18.7	-1.9	11.2	-13.1
Cc1ccccc1N=C1SC(CC(=O)Nc2ccc3ccccc3c2)C(=O)N1Cc1ccccn1 (centres undefined)	-3.5	56.5*	-26.0	19.2	-17.1
Nc1cc2sc(-c3ccc(C(=O)O)cc3)nc2cc1Cl	17.5*	-8.3	5.9	-2.9	12.4
Cc1ccc(-c2c(C(=O)Nc3ccccc3C)c(C)[nH]c(=S)c2C#N)o1	2.6	10.1	0.6	4.5	39.0*
